Experimental data published in ChEMBL document CHEMBL5154735, “Interaction of A3 adenosine receptor ligands with the human multidrug transporter ABCG2” (Eur J Med Chem, 2022).

Assays:
[1] = target: T1, ABCG2 (Homo sapiens, UniProt Q9UNQ0); experiment: Activation of human ABCG2-mediated ATPase activity preincubated for 2 mins followed by ATP addition at 0.5 uM and measured after 20 mins by colorimetric assay relative to control; conditions: read-out: Activity
T1 sequence (Q9UNQ0 whole entry): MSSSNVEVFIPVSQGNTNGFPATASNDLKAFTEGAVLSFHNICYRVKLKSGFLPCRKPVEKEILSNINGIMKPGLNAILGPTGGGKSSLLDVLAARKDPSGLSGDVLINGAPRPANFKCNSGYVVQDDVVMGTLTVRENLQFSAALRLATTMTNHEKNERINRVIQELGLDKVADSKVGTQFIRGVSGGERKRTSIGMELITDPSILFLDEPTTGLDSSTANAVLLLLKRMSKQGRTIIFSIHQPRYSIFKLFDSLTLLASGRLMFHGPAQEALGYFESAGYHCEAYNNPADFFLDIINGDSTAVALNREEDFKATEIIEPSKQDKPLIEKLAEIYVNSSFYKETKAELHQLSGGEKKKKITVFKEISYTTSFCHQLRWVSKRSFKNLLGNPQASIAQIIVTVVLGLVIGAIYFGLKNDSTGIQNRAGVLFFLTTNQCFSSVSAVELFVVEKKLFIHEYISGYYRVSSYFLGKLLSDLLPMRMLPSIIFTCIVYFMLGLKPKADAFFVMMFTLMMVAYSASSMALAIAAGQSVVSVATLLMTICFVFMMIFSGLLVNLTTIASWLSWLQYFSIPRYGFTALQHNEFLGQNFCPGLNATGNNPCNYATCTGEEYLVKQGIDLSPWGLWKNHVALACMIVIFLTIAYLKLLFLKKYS
Method in brief: (§1)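 Total membrane vesicles from High-Five insect cells expressing human ABCG2 (hypotonic lysis, differential centrifugation), 10 μg protein/tube, in MES-Tris pH 6.8 buffer with KCl, MgCl2, NaN3, EGTA, ouabain, DTT. Compound in DMSO added ± sodium orthovanadate (0.3 mM), DMSO control. Preincubated 2 min at 37°C, then 5 mM ATP, 20 min. SDS stop, Pi measured colorimetrically. Three independent experiments in duplicate, mean ± SE.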

[2] = target: T1, ABCG2; experiment: Activation of human ABCG2-mediated ATPase activity preincubated for 2 mins followed by ATP addition at 5 uM and measured after 20 mins by colorimetric assay relative to control; conditions: read-out: Activity; method in brief: as §1
[3] = target: T2, Broad substrate specificity ATP-binding cassette transporter ABCG2 (Homo sapiens, UniProt Q9UNQ0); experiment: Activation of human ABCG2-mediated ATPase activity preincubated for 2 mins followed by ATP addition and measured after 20 mins by colorimetric assay; method in brief: as §1
T2 sequence (Q9UNQ0 whole entry): T1 sequence (Q9UNQ0 whole entry)

[4] = target: T1, ABCG2; experiment: Inhibition of human ABCG2 in human R5 cells assessed as inhibition of mitoxantrone efflux at 10 uM measured by flow cytometric analysis relative to control; format: cell-based; conditions: probe mitoxantrone
Method in brief: (§2)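 HEK293 cells transfected with full-length ABCG2 (R-5) or empty pcDNA vector, grown in MEM with 10% FBS and 2 mg/ml G418. Cells incubated in IMDM with 5% FBS, 5 μM mitoxantrone (final) ± compound, 37°C for 45 min. Washed in cold IMDM, resuspended in cold PBS with 1% BSA, read by flow cytometry.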

[5] = target: T1, ABCG2; experiment: Inhibition of human ABCG2-mediated ATPase activity preincubated for 2 mins followed by ATP addition at 2.5 uM and measured after 20 mins by colorimetric assay relative to control; method in brief: as §1
[6] = target: T1, ABCG2; experiment: Inhibition of human ABCG2-mediated ATPase activity preincubated for 2 mins followed by ATP addition at 10 uM and measured after 20 mins by colorimetric assay relative to control; method in brief: as §1
[7] = target: T2, Broad substrate specificity ATP-binding cassette transporter ABCG2; experiment: Inhibition of human ABCG2-mediated ATPase activity preincubated for 2 mins followed by ATP addition and measured after 20 mins by colorimetric assay; method in brief: as §1
[8] = target: T1, ABCG2; experiment: Activation of human ABCG2-mediated ATPase activity preincubated for 2 mins followed by ATP addition at 100 nM and measured after 20 mins by colorimetric assay relative to control; conditions: read-out: Activity; method in brief: as §1
[9] = target: T2, Broad substrate specificity ATP-binding cassette transporter ABCG2; experiment: Inhibition of human ABCG2 in human R5 cells assessed as inhibition of mitoxantrone efflux measured by flow cytometric analysis; format: cell-based; method in brief: as §2
[10] = target: T3, Adenosine receptor A3 (Mus musculus, UniProt Q61618); experiment: Binding affinity towards mouse adenosine A3 receptor
T3 sequence (Q61618 whole entry): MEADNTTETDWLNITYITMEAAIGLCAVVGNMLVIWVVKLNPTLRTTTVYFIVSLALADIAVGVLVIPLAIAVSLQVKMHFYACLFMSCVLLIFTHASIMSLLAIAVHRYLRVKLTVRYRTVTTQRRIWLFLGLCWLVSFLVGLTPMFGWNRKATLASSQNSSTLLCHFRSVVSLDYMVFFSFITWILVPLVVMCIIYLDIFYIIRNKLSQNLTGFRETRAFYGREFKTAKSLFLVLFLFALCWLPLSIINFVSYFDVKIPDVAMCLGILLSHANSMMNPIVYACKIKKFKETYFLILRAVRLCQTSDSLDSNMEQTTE

[11] = target: T4, Adenosine receptor A3 (Homo sapiens, UniProt P0DMS8); experiment: Binding affinity towards human adenosine A3 receptor
T4 sequence (P0DMS8 whole entry): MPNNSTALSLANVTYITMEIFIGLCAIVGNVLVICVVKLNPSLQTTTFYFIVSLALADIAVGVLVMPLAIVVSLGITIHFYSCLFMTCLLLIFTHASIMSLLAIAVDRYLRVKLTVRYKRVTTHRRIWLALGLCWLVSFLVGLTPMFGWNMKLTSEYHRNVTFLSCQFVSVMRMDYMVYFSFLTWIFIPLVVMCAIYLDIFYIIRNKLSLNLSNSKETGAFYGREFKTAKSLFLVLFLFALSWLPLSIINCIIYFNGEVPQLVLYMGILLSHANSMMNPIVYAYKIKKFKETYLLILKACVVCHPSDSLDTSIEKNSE

Compound	activity at 20 min, 0.5 µM [1] [%]	activity at 20 min, 5 µM [2] [%]	EC50 [3] [nM]	inhibition at 10 µM [4] [%]	inhibition at 20 min, 2.5 µM [5] [%]	inhibition at 20 min, 10 µM [6] [%]	IC50 [7] [nM]	activity at 20 min, 0.1 µM [8] [%]	IC50 [9] [nM]	Ki [10] [nM]	Ki [11] [nM]
CNC(=O)C12CC1[C@@H](n1cnc3c(NCc4cccc(Cl)c4)nc(C#Cc4ccc(F)c(F)c4)nc31)[C@H](O)[C@@H]2O (single isomer, unassigned)	74.4	56.8	80	99.2							
CNC(=O)C12CC1[C@@H](n1cnc3c(NCc4cccc(-n5cc(-c6ccc(F)c(F)c6)nn5)c4)nc(C#Cc4ccc(F)cc4)nc31)[C@H](O)[C@@H]2O (single isomer, unassigned)				102	54.4	74.7	2590				
CCOC(=O)C12CC1[C@@H](n1ccc3c(NCCc4ccccc4)nc(C#Cc4ccccc4)nc31)[C@H](O)[C@@H]2O (single isomer, unassigned)			13.2	92.6				77.3	440	> 10000	
CCOC(=O)C12CC1[C@@H](n1ccc3c(NCCCc4ccc(OC)c(O)c4)nc(C#Cc4ccc(Cl)s4)nc31)[C@H](O)[C@@H]2O (single isomer, unassigned)			24.3	109				74.2	600		≥ 99
COc1cc(CCNC2=NC(C#Cc3ccc(Cl)s3)=NC3=NC=NC32)ccc1O (stereo not drawn)			13.2	110				111	4980		6820
